Screens: PubChem BioAssay, Broad Institute
The list is not random: actives were taken first. Their share in the collection is about 2.3%.
HIV Env fusion = inhibitors of HIV Env-mediated cell fusion; HeLa-JRFL Env/CEM21 cell fusion, luciferase; inhibition, % at 12.3 µM; 360,000 compounds, 1.1% hits; AID 651610;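 active = mean replicate inhibition score of at least 50 and every replicate individually at or above 50; inconclusive = only one of the two criteria met; inactive = mean below 50 and not all replicates reaching 50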;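 note: 0% = plate neutral controls and 100% = maraviroc near 300 nM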
PAX8 inh HTS = PAX8 transcriptional activity inhibition; RMG-I TPO-luciferase reporter, SteadyGlo, 24 h; inhibition, % at 12.6 µM; 360,000 compounds, 1.2% hits; AID 652154;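 active = mean replicate inhibition at least 60% with every replicate also reaching 60%; inconclusive = only one of the two criteria is met; inactive = mean below 60% and not all replicates reaching 60%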;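 note: luciferase light reporting Pax8 driven TPO promoter activity; plate controls were median of neutral control wells for no effect and mitoxantrone controls for full effect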
FN deposit inh = fibronectin deposition inhibition; AH1F fibroblasts, Alexa488-fibronectin deposition fluorescence, overnight; inhibition, % at 12.6 µM; 350,000 compounds, 0.086% hits;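 active = mean inhibition across replicates of 30% or more, regardless of how many single replicates reach that level; inconclusive = mean under 30% yet at least half of replicates reach 30%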;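 note: positive control wells lacked labelled fibronectin entirely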
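Measured by – fluorescence 485/525 nm · System – AH1F fibroblast monolayer, labelled fibronectin deposition · Amount – 10000 cells per well · Buffer or medium – serum-reduced DMEM (2% serum) · Doses – single dose, pinned · Also added – fluorescent fibronectin at 24 nM final · Schedule – 1 h cell attachment, overnight exposure to compound and label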
PGC1a acetyl inh = modulators of PGC1a acetylation. U2OS PGC1a acetylation, AlphaScreen anti-acetyl-lysine; with virally co-expressed GCN5 acetyltransferase. inhibition, % at 15.6 µM. 350,000 compounds, 0.17% hits. AID 651687;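 active = every replicate shows inhibition of at least 40%; inconclusive = mean inhibition at least 40% but some replicate below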;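 note: 0% = neutral control wells and 100% = positive control wells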
F508del corr = CFTR F508del correction in bronchial cells | 350,000 compounds, 0.36% hits | activity (quench increase), % at 7.58 µM | CFBE cells, YFP halide quenching; stimulated with forskolin plus potentiator P3; % fluorescence drop versus neutral controls;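 active = mean added fluorescence quench of at least 8% versus neutral control, with both replicates also reaching 8%; inconclusive = only one of the mean or replicate conditions met; inactive = mean below 8% and not both replicates reaching 8%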;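 note: cells transiently co-express mutant CFTR-F508del with the halide-sensitive YFP; corrector assay measuring rescue of mutant channel to the surface after 24 h compound exposure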
EWS-Fli block = blocks EWS/Fli oncoprotein-driven transcription. A673 NR0B1-luciferase reporter, viability-normalised. inhibition, % at 12.6 µM. 350,000 compounds, 0.67% hits. AID 651661;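 active = mean inhibition of at least 50% after viability correction, with every replicate also passing that limit; inconclusive = mean reaches 50% but only one of two replicates passes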;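 note: firefly luciferase signal divided by Alamar Blue viability fluorescence both relative to DMSO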
The depositor's hits bear a star; ? = inconclusive; / = not tested or not shown; [ ] = remark or other dose.

SMILES	HIV Env fusion	PAX8 inh HTS	FN deposit inh	PGC1a acetyl inh	F508del corr	EWS-Fli block
Cc1ccc2c(c1)[C@H]1[C@H](CO2)[C@H](c2ccccc2)[C@]2(C)C(=O)Nc3cc(F)c(F)cc3C(=O)N12	-6	6	11	/	4	59*
Cc1ccc(C(=O)Nc2ccc3c(c2)OCO3)cc1	-184	/	-6	7	/	/
COc1ccc(-c2cc(=O)oc3c(C)c(O)c(CN(C)C)cc23)cc1	73*	-12	-12	18	/	/
COc1cccc(N2CCN(C(=O)c3ccc(CS(=O)c4ccccc4C)o3)CC2)c1 (stereo unspecified)	-459	?	-15	/	5	58*
COc1cc(OC)c2c(-c3cccc(-c4ccc(N(C)C)cc4)c3)cc(=O)oc2c1	-164	77*	-33	-9	6	?
CCC(=O)N1CC[C@H]2[C@@H]1c1cc(-c3ccc(F)cc3)ccc1N(C)[C@H]2CO	/	1	2	2	-2	1
O=S(=O)(c1ccccc1)N1C[C@@H]2N[C@H](C1)C2c1ccc(/C=C/c2ccccc2)cc1 (stereo partly specified)	/	2	-1	-34	-6	-4
O=C(OCC12CC3CC(CC(C3)C1)C2)c1ccc(NCc2cc(O)ccc2O)cc1	-29	52	-24	/	0	56*
N=c1c2c(n(Cc3ccc(F)cc3)c3c1CCC3)CCCC2	-10	69*	-19	-1	5	28
Cc1oc2ccc(O)cc2c1C(=O)c1ccc(Br)cc1	-4	-57	34*	/	1	6
CCOC(=O)C1=C(C)NC2=C(C(=O)CCC2)C1c1cn(Cc2ccc(Cl)cc2Cl)nc1-c1ccccc1 (stereo unspecified)	121*	26	0	-2	/	/
CCOc1ccc(OCCN2CCCCC2)cc1	9	14	0	-4	/	/
O=C(NCCc1ccc(F)cc1)c1cc([N+](=O)[O-])ccc1N1CCOCC1	-16	8	/	-2	2	-2
C/C(=N\OCC(=O)NCC(F)(F)F)c1cc2ccccc2o1	/	84*	0	/	-1	-71
CCCCCCCNC(=O)C1(CC2CC(c3cccc(Br)c3)=NO2)CCN(C(=O)Cc2ccc(F)cc2)CC1 (stereo unspecified)	/	/	/	-6	/	/
CCC(=O)Nc1ccc2c(c1)C(=O)N(C)C[C@@H](OC)[C@H](C)CN(C(=O)CN(C)C)[C@@H](C)CO2	/	/	-5	8	0	-4
O=C(NC1CCCC(C(F)(F)F)C1)c1ccc([N+](=O)[O-])o1 (stereo unspecified)	/	76*	1	/	-5	22
COc1cccc(-c2ccc3c(c2)[C@@H]2[C@@H](CCN2C(=O)C2CCOCC2)[C@@H](CO)N3)c1	/	-8	9	-7	3	-5
O=c1[nH]c(=O)c2[nH]c(=S)[nH]c2[nH]1	9	-7	-6	60*	2	-5
COc1ccc(CCC(=O)NCCc2ccc(Cl)cc2)cc1	-2	-9	6	-1	-2	-9
COc1cc(/C=C2\CC/C(=C\c3cc(OC)c(O)c(OC)c3)C2=O)cc(OC)c1O	77*	88*	1	/	/	28
COc1ccc(-c2csc(C(C)(O)c3ccc(OC)cc3)n2)cc1 (stereo unspecified)	20	16	4	-28	0	3
C[C@H](CO)N1C[C@H](C)[C@@H](CN(C)C(=O)Nc2ccccc2)Oc2ccc(NC(=O)Cc3cn(C)c4ccccc34)cc2C1=O	7[16.7 µM]	8	/	-7	0	-3
CC(=O)NC(=S)Nc1ccc(NC(=S)NC(=O)/C=C/c2ccco2)cc1	-8	25	-4	/	14*	18
C[C@H]1CN([C@@H](C)CO)C(=O)Cc2cc(NC(=O)Cc3ccccc3)ccc2O[C@H]1CN(C)Cc1ccc(-c2ccccc2)cc1	-41[16.7 µM]	-3	/	-12	3	21
SMILES	HIV Env fusion	PAX8 inh HTS	FN deposit inh	PGC1a acetyl inh	F508del corr	EWS-Fli block
Cc1noc(C)c1NC(=O)N(C)C[C@@H]1Oc2c(NS(=O)(=O)c3ccc(Cl)cc3)cccc2C(=O)N([C@H](C)CO)C[C@H]1C	4[16.7 µM]	/	1	0	0	-3
COc1ccccc1NC(=O)N[C@H]1C=C[C@@H](CC(=O)N[C@H](C)c2ccccc2)O[C@H]1CO	94*[16.7 µM]	9	-1	-3	-1	9
C[C@H]1CN(C)C(=O)c2cccc(NS(C)(=O)=O)c2O[C@H]1CN(C)S(C)(=O)=O	/	/	-9	/	/	/
CCCCNc1c(-c2ccc(SC(C)CC)c(OC)c2)nc2ccc(Cl)cn12 (stereo unspecified)	32	-27	-4	0	-2	-2
CN(C)c1ccc(O)c2c1CC1CC3[C@@H](N(C)C)C(=O)C(C(N)=O)=C(O)[C@]3(O)C(=O)C1=C2O (stereo partly specified)	73*	32	2	7	-2	-15
O=C(N/N=C/c1ccc[nH]1)c1ccc(O)cc1	7	2	1	8	1	-7
C[C@@H]1CCCCO[C@@H](CN(C)Cc2ccc(C(F)(F)F)cc2)[C@H](C)CN([C@H](C)CO)C(=O)c2cc(NC(=O)Cc3ccccc3)ccc2O1	23[16.7 µM]	91*	/	-4	3	14
CC(C)C#Cc1ccc2c(c1)O[C@H](CN(C)C(=O)c1ccccn1)[C@@H](C)CN([C@H](C)CO)S2(=O)=O	-2[16.7 µM]	/	/	-7	-1	5
N#C[C@@H]1[C@@H](c2ccc(-c3ccccc3)cc2)[C@@H](CO)N1C(=O)Cc1ccncc1	-30[16.7 µM]	68*	11	63*	1	-11
Cc1ccc(-c2ccc3c(c2)O[C@@H](CN(C)Cc2ccncc2)[C@H](C)CN([C@H](C)CO)S3(=O)=O)cc1	90*[16.7 µM]	/	20	9	6	74*
C(=Cc1c[nH]c2ccccc12)c1nccc2ccccc12	-4	-2	-89	2	1	22
CCCCC(=O)NC(c1ccc(Cl)cc1Cl)c1ccc2cccnc2c1O (stereo unspecified)	-66	66*	5	/	0	28
Cc1ccc2[nH]c3c(c2c1)CN(C(=O)CN1CCN(c2cccc(C)c2C)CC1)CC3	/	/	/	6	/	/
CC(=O)N(C)C[C@@H]1Oc2ccc(NS(C)(=O)=O)cc2CC(=O)N(C)C[C@H]1C	/	/	-12	/	/	/
COc1cc([C@@H]2c3cc4c(cc3[C@@H](O[C@@H]3O[C@@H]5CO[C@@H](C)O[C@H]5[C@H](O)[C@H]3O)[C@H]3COC(=O)[C@H]23)OCO4)cc(OC)c1O	45	28	-3	-17	0	54*
CCNc1nc(SCC(=O)Nc2ccc(Cl)c(Cl)c2)nc(N(C)C)n1	18	7	1	-8	1	7
O=C(COc1nc2ccccc2nc1N1CCOCC1)NC1CCCCC1	-1	-15	-2	1	1	0
Cc1nn(Cc2c(F)c(F)c(F)c(F)c2F)c(C)c1NC(=O)c1c(-c2ccccc2)nn(-c2ccccc2)c1C	95*	/	2	11	/	/
